Results as given in ChEMBL document CHEMBL1157173, “Isocoumarin-based inhibitors of pancreatic cholesterol esterase” (Bioorg Med Chem, 2008).

Test: Binding affinity to pig pancreatic cholesterol esterase
Set-up: species or system Sus scrofa
Outline: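 Porcine enzyme assayed in 0.1 M Hepes, pH 7, with 6 mM taurocholate and 1 mM p-nitrophenylbutyrate substrate; hydrolysis followed at 405 nm. Inhibition constants derived from double reciprocal and Dixon plots, and for high-affinity inhibitors from Straus-Goldstein plots.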

SMILES | Ki
O=c1oc(OC2CCCC2)c(Cl)c2ccccc12 | 0.95 µM
O=C(c1c(OCCC2CCCCC2)oc(=O)c2ccccc12)C(F)(F)F | 73 µM
O=c1oc(OCC2CCCCC2)c(Cl)c2ccccc12 | 1.8 µM
O=C(c1c(OCC2CCCCC2)oc(=O)c2ccccc12)C(F)(F)F | > 100 µM
O=c1oc(OCCCBr)cc2ccc([N+](=O)[O-])cc12 | 33 µM
O=c1oc(OCCCCCC2CCCCC2)c(Cl)c2ccccc12 | 62 µM
O=c1oc(OC2CCC(C3CCCCC3)CC2)c(Cl)c2ccccc12 (stereo not given) | 0.19 µM
O=c1oc(OCCC2CCCCC2)cc2ccc([N+](=O)[O-])cc12 | > 100 µM
COc1oc(=O)c2cc(NC(=O)C3CCCCC3)ccc2c1Cl | > 25 µM
CCCOc1oc(=O)c2ccccc2c1C(=O)C(F)(F)F | > 25 µM
O=c1oc(OCC2CCCCC2)cc2ccc([N+](=O)[O-])cc12 | 54 µM
O=c1oc(OCCCCC2CCCCC2)c(Cl)c2ccccc12 | 0.011 µM
O=c1oc(OC2CCCCC2)c(Cl)c2ccccc12 | 1.2 µM
COc1oc(=O)c2cc(NC(=O)c3ccccc3)ccc2c1Cl | > 250 µM

The remaining lines, values ahead:

Ki | SMILES
17 µM | COc1oc(=O)c2cc(N)ccc2c1Cl
26 µM | Nc1ccc2c(Cl)c(OCCBr)oc(=O)c2c1
6.5 µM | CCCCOc1oc(=O)c2ccccc2c1Cl
50 µM | O=c1oc(OCCBr)cc2ccc([N+](=O)[O-])cc12
> 100 µM | Nc1ccc2cc(OCCBr)oc(=O)c2c1
0.019 µM | O=c1oc(OCCCC2CCCC2)c(Cl)c2ccccc12
3.6 µM | CCCOc1oc(=O)c2ccccc2c1Cl
1.2 µM | O=c1oc(OCCC2CCCCC2)c(Cl)c2ccccc12
0.36 µM | O=c1oc(OCC2CCCC2)c(Cl)c2ccccc12
0.26 µM | O=c1oc(OCCC2CCCC2)c(Cl)c2ccccc12
1.6 µM | O=c1oc(OCCCBr)c(Cl)c2ccc([N+](=O)[O-])cc12
19 µM | COc1oc(=O)c2cc([N+](=O)[O-])ccc2c1Cl
0.26 µM | O=c1oc(OCCBr)c(Cl)c2ccc([N+](=O)[O-])cc12
0.18 µM | O=c1oc(OCCCC2CCCCC2)c(Cl)c2ccccc12
0.7 µM | O=c1oc(OCCC2CCCCC2)c(Cl)c2ccc([N+](=O)[O-])cc12
5.7 µM | O=c1oc(OCC2CCCCC2)c(Cl)c2ccc([N+](=O)[O-])cc12
